Source: PubChem (several laboratories)
sdo1 growth: restores growth of sdo1-depleted yeast; S. cerevisiae sdo1-depleted JHY4D growth rescue, OD600 30 h; hits give high values; pdr5 snq2 efflux-pump mutant strain; z-score at 10 µM; AID 817; 140,000 compounds, 0.21% hits;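 active = z-score above 3 at both the 24 hr and the 30 hr optical density reads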
STAT1 act: STAT1 signaling activation; NIH 3T3 STAT1-luciferase reporter, IFN-gamma, luminescence; 100% = IFN-gamma alone, no compound; activation (% of control), % at 5.5 µM; 200,000 compounds, 2.6% hits; AID 932;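 active = activation above the screen-wide mean activation plus 3 SD, cut at about 130% in these data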
FLuc stim CS: affects firefly luciferase, flagging false hits in luciferase stimulation screens. P08659. ATPlite luciferase biochemical, luminescence, 10 min; 0 = ATP-free wells, 1 = DMSO control. activation factor at 10 µM. 200,000 tested, under 10 active;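 active = luciferase activation factor, scaled between plate controls, of at least 2 with compound at 10 µM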
Target sequence (P08659 whole entry, looked up): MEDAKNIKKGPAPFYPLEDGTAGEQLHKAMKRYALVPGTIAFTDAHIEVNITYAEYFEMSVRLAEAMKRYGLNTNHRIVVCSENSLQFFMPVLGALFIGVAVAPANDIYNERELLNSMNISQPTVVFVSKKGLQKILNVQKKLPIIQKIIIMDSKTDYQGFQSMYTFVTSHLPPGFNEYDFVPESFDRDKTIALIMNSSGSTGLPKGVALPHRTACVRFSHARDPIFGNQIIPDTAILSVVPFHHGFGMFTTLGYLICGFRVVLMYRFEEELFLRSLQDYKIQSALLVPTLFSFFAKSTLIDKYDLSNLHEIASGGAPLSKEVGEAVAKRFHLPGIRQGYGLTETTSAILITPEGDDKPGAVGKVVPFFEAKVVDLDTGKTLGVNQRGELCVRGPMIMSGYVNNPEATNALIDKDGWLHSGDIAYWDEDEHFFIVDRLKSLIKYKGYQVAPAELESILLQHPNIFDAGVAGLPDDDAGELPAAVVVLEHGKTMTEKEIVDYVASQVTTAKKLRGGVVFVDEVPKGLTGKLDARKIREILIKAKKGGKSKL
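Assay system – cell-free luciferase reagent · Medium – PBS-based ATP solution · Dosing – test compounds dosed from 2 mM stocks in 100% DMSO · Timing – 10 min, room temperature · Technique – light output (luminescence) · Measure – luminescence gain marking luciferase activators · Controls – No-ATP low control, compound-free enzyme-plus-ATP high control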
APP 5'UTR act: APP 5'UTR luciferase reporter activation. SH-SY5Y APP 5'UTR luciferase reporter, luminescence; zero percent = DMSO vehicle wells. activation, % at 2 µM. 190,000 compounds, 1% hits. AID 1276;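 active = activation above a set limit, based on mean plus 3 SD of controls, cut at about 140% in these data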
FLuc inh counter: counter-screen for luciferase assay inhibitors: firefly luciferase inhibition. ATPLite firefly luciferase biochemical luminescence, 10 min. P08659. 200,000 compounds, 1.5% hits. inhibition, % at 10 µM;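 active = inhibition above about 50% when tested at 10 µM, limit read from the data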
NF-kB expr up: raises NF-kB expression in human neuronal cells. NF-kB reporter expression; hits give high values. 190,000 compounds, 1.6% hits. AID 1239. fold change at 12.5 µM; in the data active = fold change above about 3.3
Large screens that a line does not name were inactive. The list is not random: actives were taken first. Their share in the collection is about 4.3%.

COc1ccc(CNC(=O)c2nnn(-c3cccc(C(F)(F)F)c3)c2N)cc1	none (no result: sdo1 growth)
COc1ccc(NC(=O)Nc2cccnc2)cc1	FLuc inh counter 58 (no result: sdo1 growth)
CCC(C)NC(=O)CN1C(=O)NC2(CCc3ccccc3C2)C1=O (stereo unspecified)	none (no result: sdo1 growth)
Cc1nn(-c2ccccc2)c(C)c1NC(=O)Cc1cccs1	none
Oc1ccc(-c2nnc(-c3ccc(O)cc3)nn2)cc1	FLuc inh counter 78, NF-kB expr up 6.1
Cc1cc(C)cc(NC(=S)/N=C(\N)Nc2nc(C)c3ccccc3n2)c1	none
O=C1NN=C(CSc2n[nH]c(=S)s2)CS1	none (no result: sdo1 growth)
COc1ccccc1CCc1nnc(CCC(=O)N(C)Cc2cccc3cnccc23)o1	STAT1 act 131.0 (no result: sdo1 growth)
Cc1nc2ccc(NC(=O)c3ccc(N4C(=O)CCC4=O)cc3)cc2s1	none (no result: sdo1 growth)
COc1ccccc1N1CCN(C(=O)CN(C)S(=O)(=O)c2ccc3c(c2)c(=O)n(C)c(=O)n3C)CC1	none (no result: sdo1 growth)
O=C(/C=C/c1ccc(N2CCCCC2)c([N+](=O)[O-])c1)c1ccc(O)cc1	STAT1 act 143, NF-kB expr up 3.8 (no result: sdo1 growth)
CN=Cc1nc(-c2ccccc2)oc1O	none
CCCNC(=O)COC(=O)c1ccccc1OCC(=O)Nc1ccc(Br)cc1	none
CC(C)Cn1c(N)c(C(=O)CSc2nc3ccccc3c(=O)n2CCCN2CCOCC2)c(=O)n(C)c1=O	none (no result: sdo1 growth)
Cc1ccc(CN2CC(C(=O)Nc3cccc(S(=O)(=O)N4CCCCC4)c3)CC2=O)cc1 (stereo unspecified)	none
Cc1ccc(Nc2nc(-c3ccccc3)c(CC(=O)O)s2)cc1	STAT1 act 131.0 (no result: sdo1 growth)
Nc1ccc2oc(=O)c3ccccc3c2c1	STAT1 act 134
O=C(N/N=C/c1ccccc1F)NC1CCCCC1	STAT1 act 130
CCN1CCN(c2ccc(NC(=O)c3ccc(C#N)cc3F)cc2Cl)CC1	none (no result: sdo1 growth)
NC(=O)c1ccccc1NC(=S)NC(=O)c1ccc(Br)o1	none
CC1CC1C(=O)Nc1cc(S(=O)(=O)N2CCOCC2)ccc1N1CCCC1 (stereo unspecified)	none (no result: sdo1 growth)
C#CCNC(=O)C1=C[C@@H](C2CCCCC2)[C@H](CCCO)[C@@H](OCC)O1	none (no result: sdo1 growth)
O=C(Nc1ccc(N2CCCCC2)cc1)c1ccccc1	APP 5'UTR act 164, FLuc inh counter 88, NF-kB expr up 5.7
CCOC(=O)c1ccc(Nc2nc(=O)c3cccnc3s2)cc1	NF-kB expr up 4.1
Cc1ccc2nc(-c3ccc(NC(=O)COC(=O)c4ccc(=O)[nH]c4)cc3)sc2c1	STAT1 act 135, APP 5'UTR act 165, FLuc inh counter 50, NF-kB expr up 6.5
NC1=NC(=Nc2ccc(Br)cc2)c2ccccc21	FLuc inh counter 53.2
C=CCn1c(C)cc(C(=O)CN2NS(=O)(=O)c3ccccc3C2=O)c1C	STAT1 act 143, FLuc inh counter 55 (no result: sdo1 growth)
NS(=O)(=O)c1ccc(CNC(=O)c2ccc(Br)o2)cc1	none
CCOC(=O)C(C)S(=O)(=O)c1ccc(C(F)(F)F)cn1 (stereo unspecified)	none
N#Cc1c(NCCCO)nc(NCc2ccccc2)c2c1CCN(Cc1ccccc1)C2	NF-kB expr up 3.31
CC(=O)c1c(C)[nH]c(C(=O)NCCC2=CCCCC2)c1C	STAT1 act 134, NF-kB expr up 3.5
COc1ccc(C(=O)Nc2nc3ccc(S(C)(=O)=O)cc3s2)cc1OC	none (no result: sdo1 growth)
COc1ccc(C)cc1NC(=O)NCc1ccc(F)cc1	FLuc inh counter 58 (no result: sdo1 growth)
Cn1c(=O)c(C(=O)Nc2ccccn2)c(O)c2ccccc21	FLuc inh counter 67, NF-kB expr up 4.5
Cc1c(C(=O)OCCOC(C)C)[nH]c2c1C(=O)CC(c1ccco1)C2 (stereo unspecified)	NF-kB expr up 3.5
CCOc1ccc(NC(=O)Nc2cccnc2)cc1	FLuc inh counter 77 (no result: sdo1 growth)
COc1cccc(/C=N/N2CCOCC2)c1O	FLuc inh counter 63
CC1CCCC(C)N1C(=O)Cn1cc(/C=C2/C(=O)Nc3ccccc32)c2ccccc21 (stereo unspecified)	none
Fc1cc(F)c2nc(N3CCCC3)sc2c1	STAT1 act 131 (no result: sdo1 growth)
COc1cccc(/C=N/NC(=O)CNC(=O)c2ccc3c(c2)OCCO3)c1O	none
O=C(O)CSc1nnc(NC(=O)c2ccc3c(c2)OCO3)s1	FLuc inh counter 91 (no result: sdo1 growth)
CCCCc1c(C)c2ccc(OCC(C)=O)cc2oc1=O	STAT1 act 133.0
Cc1ccc(C(=O)Nc2nc(C(C)(C)C)cs2)s1	STAT1 act 146, NF-kB expr up 5
O=C(Nc1ccc(N2CCCC2)cc1)c1ccccc1F	STAT1 act 149, APP 5'UTR act 137, FLuc inh counter 71
Cc1cccc(NC(=O)c2ccc(COc3ccc4ccccc4c3)o2)n1	STAT1 act 145 (no result: sdo1 growth)
